Results as given in ChEMBL document CHEMBL3352617, “Discovery of 9-(1-phenoxyethyl)-2-morpholino-4-oxo-pyrido[1,2-a]pyrimidine-7-carboxamides as oral PI3Kβ inhibitors, useful as antiplatelet agents” (Bioorg Med Chem Lett, 2014).

Key:
[1] = molecular target: Phosphatidylinositol 4,5-bisphosphate 3-kinase catalytic subunit beta isoform (Homo sapiens, UniProt P42338); test: Inhibition of human recombinant PI3Kbeta assessed as PIP3 production by AlphaScreen assay
[2] = molecular target: Phosphatidylinositol 4,5-bisphosphate 3-kinase catalytic subunit alpha isoform (Homo sapiens, UniProt P42336); test: Inhibition of human recombinant PI3Kalpha assessed as PIP3 production by AlphaScreen assay
[3] = Apparent permeability across apical to basolateral side of human Caco2 cells at 10 uM at pH 6.5 by LC-tandem MS analysis; format: ADME, cell-based; conditions: Caco-2, pH 6.5
How it was run: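 Caco-2 monolayers, apical-to-basolateral transport at pH 6.5. Result given as apparent permeability (Papp).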

[4] = tested on: Hepatocyte; test: Intrinsic clearance in human hepatocytes at 2 uM by LCMS analysis; format: ADME, cell-based
How it was run: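 Test compound incubated with human hepatocytes. Intrinsic clearance and half-life derived from compound disappearance.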

[5] = Lipophilicity, log D of the compound at pH 7.4 by HPLC method; format: physicochemical; conditions: buffer
How it was run: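 LogD measured experimentally at pH 7.4 by an HPLC method.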

[6] = Antiplatelet activity against human platelet assessed as inhibition of collagen-induced platelet rich plasma aggregation by light transmission aggregometry; format: functional, cell-free
How it was run: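 Human platelet rich plasma stimulated with collagen. Aggregation read by light transmission aggregometry in an in-house 96-well plate format.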

Chain of Phosphatidylinositol 4,5-bisphosphate 3-kinase catalytic subunit alpha isoform (P42336 whole entry, canonical isoform): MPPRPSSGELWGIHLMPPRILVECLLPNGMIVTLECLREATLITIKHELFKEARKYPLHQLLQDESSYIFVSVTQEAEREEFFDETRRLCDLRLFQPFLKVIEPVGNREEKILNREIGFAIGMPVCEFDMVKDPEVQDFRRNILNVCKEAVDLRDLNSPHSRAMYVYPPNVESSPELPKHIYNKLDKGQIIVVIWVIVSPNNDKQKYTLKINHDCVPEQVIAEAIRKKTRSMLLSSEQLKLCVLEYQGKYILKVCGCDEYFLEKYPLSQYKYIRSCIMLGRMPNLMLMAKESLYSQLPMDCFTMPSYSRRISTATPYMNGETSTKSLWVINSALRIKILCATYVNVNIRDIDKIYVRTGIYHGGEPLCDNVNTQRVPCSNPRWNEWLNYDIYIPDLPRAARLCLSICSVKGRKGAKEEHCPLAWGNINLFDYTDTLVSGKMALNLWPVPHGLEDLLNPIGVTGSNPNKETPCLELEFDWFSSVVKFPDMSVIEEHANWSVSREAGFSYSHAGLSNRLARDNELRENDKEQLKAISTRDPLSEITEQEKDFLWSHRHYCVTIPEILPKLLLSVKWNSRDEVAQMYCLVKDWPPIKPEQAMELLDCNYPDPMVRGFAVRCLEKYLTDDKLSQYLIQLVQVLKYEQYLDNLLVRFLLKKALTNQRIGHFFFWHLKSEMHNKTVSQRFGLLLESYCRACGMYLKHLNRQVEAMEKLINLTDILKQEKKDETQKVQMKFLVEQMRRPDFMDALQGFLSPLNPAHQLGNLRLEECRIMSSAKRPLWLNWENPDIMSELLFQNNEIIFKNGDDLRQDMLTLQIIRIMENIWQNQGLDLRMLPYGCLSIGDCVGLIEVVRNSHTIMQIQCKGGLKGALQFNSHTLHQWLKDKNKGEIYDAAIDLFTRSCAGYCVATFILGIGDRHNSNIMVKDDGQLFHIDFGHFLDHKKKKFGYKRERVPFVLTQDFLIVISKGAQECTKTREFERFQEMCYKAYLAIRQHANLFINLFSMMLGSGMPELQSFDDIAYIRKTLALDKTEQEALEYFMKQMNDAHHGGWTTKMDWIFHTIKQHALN
Chain of Phosphatidylinositol 4,5-bisphosphate 3-kinase catalytic subunit beta isoform (P42338 whole entry, canonical isoform): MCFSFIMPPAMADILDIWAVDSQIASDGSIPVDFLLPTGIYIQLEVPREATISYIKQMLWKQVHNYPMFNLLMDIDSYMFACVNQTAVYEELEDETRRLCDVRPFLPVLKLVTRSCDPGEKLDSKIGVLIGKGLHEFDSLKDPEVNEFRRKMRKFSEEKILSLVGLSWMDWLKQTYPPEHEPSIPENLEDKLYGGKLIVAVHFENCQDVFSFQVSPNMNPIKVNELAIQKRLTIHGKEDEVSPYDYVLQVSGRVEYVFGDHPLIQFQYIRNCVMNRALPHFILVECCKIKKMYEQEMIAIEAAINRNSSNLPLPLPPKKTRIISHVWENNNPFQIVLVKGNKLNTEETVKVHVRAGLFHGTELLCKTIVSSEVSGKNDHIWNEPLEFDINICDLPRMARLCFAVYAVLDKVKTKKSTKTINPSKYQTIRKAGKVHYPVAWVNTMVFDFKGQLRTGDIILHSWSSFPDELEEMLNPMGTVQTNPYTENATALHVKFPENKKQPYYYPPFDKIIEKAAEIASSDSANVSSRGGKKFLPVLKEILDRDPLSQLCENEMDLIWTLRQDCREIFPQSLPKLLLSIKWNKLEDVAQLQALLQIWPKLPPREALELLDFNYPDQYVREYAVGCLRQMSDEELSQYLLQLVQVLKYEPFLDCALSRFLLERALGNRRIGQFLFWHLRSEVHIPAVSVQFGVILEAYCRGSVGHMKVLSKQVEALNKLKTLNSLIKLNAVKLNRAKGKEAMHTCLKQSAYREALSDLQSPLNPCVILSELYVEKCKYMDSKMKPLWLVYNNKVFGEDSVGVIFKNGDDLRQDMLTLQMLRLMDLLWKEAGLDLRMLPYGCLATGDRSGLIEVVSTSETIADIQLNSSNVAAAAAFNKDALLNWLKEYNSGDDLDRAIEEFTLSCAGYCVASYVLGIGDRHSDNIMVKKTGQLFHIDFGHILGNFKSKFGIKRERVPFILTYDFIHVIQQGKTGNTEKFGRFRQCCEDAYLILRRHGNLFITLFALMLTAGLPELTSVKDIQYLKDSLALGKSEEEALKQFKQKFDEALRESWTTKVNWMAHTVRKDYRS

| SMILES | IC50 [1] [µM] | IC50 [2] [µM] | Papp A→B at 10 µM [3] [×10⁻⁶ cm/s] | Intrinsic clearance (CLint) [4] [µL/min] | logD [5] | IC50 [6] [µM] |
| --- | --- | --- | --- | --- | --- | --- |
| Cc1cc([C@@H](C)Nc2ccccc2C(=O)NO)c2nc(N3CCOCC3)cc(=O)n2c1 | 0.084 | 2.88 | 52 | 30.2 | 1.5 |  |
| Cc1cc([C@@H](C)Nc2ccccc2C(=O)NS(C)(=O)=O)c2nc(N3CCOCC3)cc(=O)n2c1 | 0.012 | 0.16 | 0.11 | 15 | 0.9 |  |
| Cc1cc(C(C)Nc2ccccc2)c2nc(N3CCOCC3)cc(=O)n2c1 (racemic) |  | 5.8 | 66 | 20 |  |  |
| Cc1cc(C(C)Nc2cccc(C(=O)O)c2)c2nc(N3CCOCC3)cc(=O)n2c1 (racemic) |  |  | 0.9 | < 4 | 0.3 |  |
| Cc1cc(C(C)Nc2cc(Cl)ccc2C(=O)O)c2nc(N3CCOCC3)cc(=O)n2c1 (racemic) |  |  | 15 | 11.9 | 1.2 |  |
| Cc1cc(C(C)Nc2ccccc2S(=O)(=O)O)c2nc(N3CCOCC3)cc(=O)n2c1 (racemic) |  |  | < 0.05 | < 4 | 0.3 |  |
| Cc1cc(C(C)Nc2ccccc2-c2nnn[nH]2)c2nc(N3CCOCC3)cc(=O)n2c1 (racemic) |  |  | 0.08 | 18.1 | 0.8 |  |
| CC(Nc1ccccc1)c1cc(C(=O)O)cn2c(=O)cc(N3CCOCC3)nc12 (racemic) |  |  | 0.04 | < 4 | 0.6 |  |
| CC(Nc1ccccc1)c1cc(C(=O)N(C)C)cn2c(=O)cc(N3CCOCC3)nc12 (racemic) |  |  | 35.4 | 4.3 | 2.7 |  |
| CC(Nc1ccccc1)c1cc(C(=O)N(C)CCO)cn2c(=O)cc(N3CCOCC3)nc12 (racemic) |  |  | 4.3 | < 4 | 2 |  |
| CC(Nc1ccccc1)c1cc(C(=O)N2CCOCC2)cn2c(=O)cc(N3CCOCC3)nc12 (racemic) |  |  | 26.9 | < 4 | 2.7 |  |
| CC(Nc1ccccc1)c1cc(C(=O)N(C)CC(=O)O)cn2c(=O)cc(N3CCOCC3)nc12 (racemic) |  |  | 1 | < 4 | 0.6 |  |
| CC(Nc1ccccc1)c1cc(C(=O)NCCN(C)C)cn2c(=O)cc(N3CCOCC3)nc12 (racemic) |  |  |  | < 4 | 1.7 |  |
| CC(Nc1ccccc1)c1cc(C(=O)NCCN2CCNCC2)cn2c(=O)cc(N3CCOCC3)nc12 (racemic) |  |  |  | < 4 | 1.5 |  |
| CC(Oc1ccccc1)c1cc(C(=O)N(C)CCO)cn2c(=O)cc(N3CCOCC3)nc12 (racemic) |  |  |  |  | 2.3 | 0.4 |
| Cc1ccccc1OC(C)c1cc(C(=O)N(C)CCO)cn2c(=O)cc(N3CCOCC3)nc12 (racemic) |  |  |  |  | 3 | 0.7 |
| Cc1cccc(OC(C)c2cc(C(=O)N(C)CCO)cn3c(=O)cc(N4CCOCC4)nc23)c1 (racemic) |  |  |  |  | 2.8 | 5 |
| CC(Oc1ccccc1F)c1cc(C(=O)N(C)CCO)cn2c(=O)cc(N3CCOCC3)nc12 (racemic) |  |  |  |  | 2.3 | 2.1 |
| CC(Oc1cccc(C#N)c1)c1cc(C(=O)N(C)CCO)cn2c(=O)cc(N3CCOCC3)nc12 (racemic) |  |  |  |  | 2 | 1.5 |
| COc1ccccc1OC(C)c1cc(C(=O)N(C)CCO)cn2c(=O)cc(N3CCOCC3)nc12 (racemic) |  |  |  |  | 1.9 | 9.6 |
| COc1cccc(OC(C)c2cc(C(=O)N(C)CCO)cn3c(=O)cc(N4CCOCC4)nc23)c1 (racemic) |  |  |  |  | 2.3 | 1.9 |
| Cc1cc(OC(C)c2cc(C(=O)N(C)CCO)cn3c(=O)cc(N4CCOCC4)nc23)ccc1F (racemic) |  |  |  |  | 2.9 | 2.5 |
| Cc1c(F)cccc1OC(C)c1cc(C(=O)N(C)CCO)cn2c(=O)cc(N3CCOCC3)nc12 (racemic) |  |  |  |  | 3.3 | 0.7 |
